Compound activity deposited in PubChem by several laboratories.
DAT uptake mod – modulates human dopamine transporter uptake under cocaine | actives 1.3% (n = 110,000) | Q01959 | LLC-PK1 hDAT cells, [14C]-dopamine uptake with cocaine IC80; actives deviate in either direction | B-score at 10 µM;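 active = Z score or B-score, a plate-position-corrected score, falls beyond the plate's 99.7% confidence bounds, in either direction; inactive = both scores lie inside the 99.7% bounds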
M1 antag – blocks the rat M1 muscarinic receptor response to acetylcholine; P08482; CHO-M1 cells, Fluo-4 calcium, ACh EC80 antagonist mode; active compounds read low; B-score at 10 µM; actives 3.4% (n = 64,000); AID 628;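 active = calcium fluorescence response, raw or row-and-column corrected B-score, differing from the plate sample mean either way at a set confidence level, mostly lower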
Target sequence (P08482 whole entry, looked up): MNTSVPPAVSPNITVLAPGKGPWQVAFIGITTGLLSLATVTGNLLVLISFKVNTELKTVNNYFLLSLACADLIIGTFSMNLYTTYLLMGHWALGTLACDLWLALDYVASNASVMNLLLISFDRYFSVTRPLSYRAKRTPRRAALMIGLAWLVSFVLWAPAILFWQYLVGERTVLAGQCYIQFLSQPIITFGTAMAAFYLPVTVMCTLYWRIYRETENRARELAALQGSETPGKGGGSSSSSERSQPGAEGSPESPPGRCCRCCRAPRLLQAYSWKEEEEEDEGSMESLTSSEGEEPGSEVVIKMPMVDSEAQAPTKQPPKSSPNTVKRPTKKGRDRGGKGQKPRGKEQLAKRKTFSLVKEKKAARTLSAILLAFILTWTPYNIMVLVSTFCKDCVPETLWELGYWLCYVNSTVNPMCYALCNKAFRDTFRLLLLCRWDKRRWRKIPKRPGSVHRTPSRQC
M1 agonist – activates the M1 muscarinic receptor; CHO-M1 cells, Fluo-4 calcium fluorescence, agonist mode; active compounds read high; B-score at 10 µM; actives 3% (n = 64,000);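 active = fluorescence rise, raw or as B-score row- and column-corrected plate score, outside the 99.7% band of its plate's samples, either direction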
Jurkat viability – cytotoxicity toward Jurkat cells; Jurkat E6.1 viability, ATP luminescence, 48 h; inhibition, % at 4 µM; actives 1.2% (n = 56,000); AID 463;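 active = inhibition above the mean inhibition of all tested compounds plus 3 SD, cut at about 28% in these data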
HEK293 NFkB inh – inhibitors of the PMA/ionomycin-induced NF-kB reporter in HEK293 cells | actives 0.21% (n = 62,000) | inhibition, % at 3 µM | HEK-293 NF-kB luciferase reporter, luminescence;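 active = inhibition above the mean of all tested compounds plus 3 SD, cut at about 40% in these data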
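Timing: 1 h pretreatment, 16 h stimulation, 37 °C; system: HEK-293 cells with stable firefly luciferase reporter driven by four HIV NF-kB elements; doses: 3 µM once, 0.30% DMSO; measured by: luciferase luminescence; control set: DMSO and 10 µM reference inhibitor; repeats: single test; reagent: PMA plus ionomycin mix as NF-kB-activating stimulus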
D1 allo mod – allosteric modulators of human D1 dopamine receptor; actives 5.9% (n = 58,000); P21728; HEK293 D1, CRE-luciferase, dopamine EC30 potentiation; actives deviate in either direction; B-score at 10 µM; AID 641;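 active = luminescence count or its row- and column-corrected plate score outside the 99.7% band of the plate's sample wells, on either side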
D1 PAM confirm – D1 receptor (human) allosteric modulation, confirmed; shares compounds with D1 allo mod; HEK293 D1 CRE-luciferase, dopamine EC30 potentiation; active compounds read high; luminescence at 10 µM; actives 88% (n = 2,200);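 active = luminescence in either of two replicates above the same-plate mean plus 3 SD of the low-dose dopamine control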
D1 no dopamine – D1 (human) signaling in absence of dopamine; shares compounds with D1 allo mod; HEK293 D1 CRE-luciferase, luminescence, no dopamine; active compounds read high; luminescence at 10 µM; actives 0.8% (n = 1,900); AID 646; in the data active = luminescence above about 3900
Isoprot counter – counter-screen for D1 modulators: isoproterenol response in HEK293 cells | calls only at 10 µM | actives 63% (n = 2,200) | shares compounds with D1 allo mod | HEK293 D1 CRE-luciferase, isoproterenol EC30 counter-screen;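 active = luminescence in either replicate above plate mean of wells with a partly effective reference agonist dose plus 3 SD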;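 also: isoproterenol raises cAMP through native beta-adrenoceptor Gs so signal bypasses D1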
Large screens that a line does not name were inactive (follow-up assays come after a bar, where shown). Shown are actives, neighbours in structure and some others; about 7.6% of the full set was active somewhere.

N#Cc1ccccc1Cn1c(-c2cscn2)nc2ccccc21	D1 allo mod 13.4 | D1 PAM confirm 15376 | D1 no dopamine inactive | Isoprot counter active
COc1ccc(C(=O)N2CCc3cc(OC)c(OC)cc3C2)cc1OC	D1 allo mod 3.7 | D1 PAM confirm 9712 | D1 no dopamine inactive | Isoprot counter active
Cc1ccc(C)c(N2CCN(C(=O)C(Cc3ccccc3)n3cccc3)CC2)c1 (stereo not drawn)	none (no result: M1 antag, M1 agonist, Jurkat viability, HEK293 NFkB inh, D1 allo mod)
CCOC(=O)c1oc2ccccc2c1NC(=O)c1cc(OC)cc(OC)c1	D1 allo mod 4.67 | D1 PAM confirm 13500 | Isoprot counter active
O=C(C(c1ccccc1)c1ccccc1)N1CCCc2ccccc21	none (no result: M1 antag, M1 agonist, Jurkat viability, HEK293 NFkB inh, D1 allo mod)
c1ccc(Cc2nn3c(COc4ccccc4)nnc3s2)cc1	D1 allo mod 9.15 | D1 PAM confirm 17316 | D1 no dopamine inactive | Isoprot counter active
COc1ccc(C2=NOC(C(=O)NCc3ccc(F)cc3)C2)cc1OC (stereo not drawn)	Jurkat viability 93.3, D1 allo mod 36.7 (no result: DAT uptake mod) | D1 PAM confirm 26920 | D1 no dopamine inactive | Isoprot counter active
Cc1nnc2n(-c3ccc(Cl)cc3)c(=O)c3c4c(sc3n12)CN(C)CC4	none (no result: DAT uptake mod, Jurkat viability)
COc1ccccc1-c1nnc(SCC(=O)Nc2nc(-c3ccccc3)cs2)n1C	D1 allo mod 2.9 | D1 PAM confirm inactive | D1 no dopamine inactive | Isoprot counter inactive
NC(=O)NC(=O)Nc1ccccc1Cl	D1 allo mod 2.8 | D1 PAM confirm 7220 | D1 no dopamine inactive | Isoprot counter inactive
COc1ccc(-c2cc(C(=O)NCc3ccccc3)no2)cc1OC	D1 allo mod 4.62 | D1 PAM confirm 10196 | Isoprot counter active
C#CCNC(=O)C1=C[C@H](C2CC2)C[C@H](OCCCCO)O1	none (no result: M1 antag, M1 agonist, Jurkat viability, HEK293 NFkB inh, D1 allo mod)
CC(C)(C)n1ncc2c(=O)n(CC(=O)Nc3ccc4c(c3)OCO4)cnc21	none (no result: D1 allo mod)
COc1cccc(C2=CC(c3cccc(OC)c3OC(F)F)n3nnnc3N2)c1 (stereo not drawn)	none
COc1ccc(Nc2ncc3c(n2)CC(c2ccc(OC)cc2)CC3=O)cc1 (stereo not drawn)	D1 allo mod 7.52 | D1 PAM confirm 11768 | D1 no dopamine inactive | Isoprot counter active
CCN1CCN(C2CCN(C(C)=O)CC2)CC1	none (no result: DAT uptake mod)
COc1cccc2sc(=NC(=O)c3ccc(S(=O)(=O)N4CCOCC4)cc3)n(C)c12	none (no result: DAT uptake mod)
O=C(NCc1cccnc1)c1cccc2c1C(=O)N(C1CCCCC1)C2	D1 allo mod 20.7 (no result: DAT uptake mod, M1 antag, M1 agonist) | D1 PAM confirm 25588 | D1 no dopamine inactive | Isoprot counter active
CCOC(=O)c1cc2c(=O)n3cccc(C)c3nc2n(CCOC)c1=NC(=O)c1ccncc1	none (no result: DAT uptake mod)
O=C(Cc1ccccc1)Nc1nonc1NC(=O)c1ccccc1	D1 allo mod 4.1 | D1 PAM confirm 8752 | D1 no dopamine inactive | Isoprot counter active
O=C(O)CNC1=NCCCCC1	none
CCC(C)NC(=O)c1cnc2n(c1=O)CCS2 (stereo not drawn)	none (no result: D1 allo mod)
CCC(C)NC(=O)C1CCN(S(=O)(=O)CC)CC1 (stereo not drawn)	none
CSc1cc(/C=N/O)c(SC)s1	D1 allo mod 6.9 | D1 PAM confirm 12744 | D1 no dopamine inactive | Isoprot counter inactive
CCOC(=O)c1c(N)c(C#N)cn1-c1ccccc1	D1 allo mod 20 | D1 PAM confirm 19404 | D1 no dopamine inactive | Isoprot counter active
CCOC(=O)C1=C(C)Nc2ncnn2C1/C=C/c1ccccc1 (stereo not drawn)	D1 allo mod 2.8 | D1 PAM confirm 11572 | D1 no dopamine inactive | Isoprot counter active
O=C(CN1CCC2(CC1)OCCO2)c1c[nH]c2ccccc12	none
O=C(NCc1ccco1)c1ccc2c(c1)C(=O)N(C1CCCCC1)C2=O	none (no result: M1 antag, M1 agonist, Jurkat viability, HEK293 NFkB inh, D1 allo mod)
CCN(C(=O)c1cc2ccccc2oc1=O)c1ccccc1	none (no result: M1 antag, M1 agonist, Jurkat viability, HEK293 NFkB inh, D1 allo mod)
COc1cccc(C2=CC(c3cc(OC)ccc3OC)n3nnnc3N2)c1 (stereo not drawn)	Jurkat viability 90, D1 allo mod 4.1 (no result: DAT uptake mod) | D1 PAM confirm 8488 | Isoprot counter active
CCOC(=O)c1cnc2nc(NCc3ccc(OC)c(OC)c3)[nH]n2c1=O	none
COc1ccc(C(C#N)C2(C)OCCO2)cc1OC (stereo not drawn)	D1 allo mod 10 | D1 PAM confirm 10756 | Isoprot counter active
CC1Oc2ccccc2N(Cc2ccccc2Cl)C1=O (stereo not drawn)	none (no result: D1 allo mod)
C[C@H]1COc2c(N3CCN(C)CC3)c(F)cc3c(=O)c(C(=O)O)cn1c23	none (no result: M1 antag, M1 agonist, Jurkat viability, HEK293 NFkB inh, D1 allo mod)
C/C=C/Cn1c(N(C)Cc2ccccc2)nc2c1c(=O)[nH]c(=O)n2C	D1 allo mod 7.3 | D1 PAM confirm 21832 | D1 no dopamine inactive | Isoprot counter active
Cn1nnnc1Sc1ncnc2scc(-c3ccccc3)c12	D1 allo mod 5.6 | D1 PAM confirm 22236 | D1 no dopamine inactive | Isoprot counter active
COc1cccc(C2=CC(c3ccc(N(C)C)cc3)n3nnnc3N2)c1 (stereo not drawn)	none (no result: Jurkat viability, HEK293 NFkB inh, D1 allo mod)
COc1ccccc1NC(=O)CSc1ccc2nnc(-c3cccnc3)n2n1	D1 allo mod 2.5 | D1 PAM confirm inactive | D1 no dopamine inactive | Isoprot counter inactive
COC(=O)c1ccccc1NC(=O)c1ccc(NS(C)(=O)=O)cc1	D1 allo mod 8 | D1 PAM confirm 9992 | D1 no dopamine inactive | Isoprot counter active
COc1cc(C(=O)N(CCc2ccccc2)C2CC3CCC(C2)N3C)cc(OC)c1OC (stereo not drawn)	none
NC(=O)c1oc2ccccc2c1NC(=O)c1ccc(F)cc1	D1 allo mod 4.51 | D1 PAM confirm 7528 | D1 no dopamine inactive | Isoprot counter inactive
COC(=O)c1cccc(CSc2nnc(-c3ccco3)n2-c2ccccc2)c1	D1 allo mod 4.2 | D1 PAM confirm 17968 | D1 no dopamine inactive | Isoprot counter active
COc1ccc(-c2nc(CCNC(=O)c3ccco3)cs2)cc1OC	D1 allo mod 24 | D1 PAM confirm 24816 | D1 no dopamine inactive | Isoprot counter active
CCOC(=O)C1=C(C)Nc2nc3ccccc3n2C1c1ccccc1 (stereo not drawn)	none (no result: M1 antag, M1 agonist, Jurkat viability, HEK293 NFkB inh, D1 allo mod)
CCOc1cc(CNCc2ccncc2)cc(Br)c1OCc1ccc(F)cc1	none (no result: M1 antag, M1 agonist, Jurkat viability, HEK293 NFkB inh, D1 allo mod)
COc1cccc(C2CC(c3cccc(Br)c3)n3nc(N)nc3N2)c1 (stereo not drawn)	D1 allo mod 9.3 | D1 PAM confirm 12600 | D1 no dopamine inactive | Isoprot counter active
